The source made the active and inactive calls. The calls are words filed in the database; no cut-off is given here.
What was measured:
Homo sapiens [1] = species on record: Homo sapiens; assay: Selectivity for human galectin-8N over human galectin-1
Homo sapiens [2] = species on record: Homo sapiens; assay: Selectivity for human galectin-8N over human galectin-8 C terminal domain
Galectin-9 [3] = biological target: T1, Galectin-9 (Homo sapiens, UniProt O00182); assay: Binding affinity to human galectin-9 C terminal domain assessed as dissociation constant by competitive fluorescence polarization assay
T1 sequence (O00182 whole entry, the tested form may be a part): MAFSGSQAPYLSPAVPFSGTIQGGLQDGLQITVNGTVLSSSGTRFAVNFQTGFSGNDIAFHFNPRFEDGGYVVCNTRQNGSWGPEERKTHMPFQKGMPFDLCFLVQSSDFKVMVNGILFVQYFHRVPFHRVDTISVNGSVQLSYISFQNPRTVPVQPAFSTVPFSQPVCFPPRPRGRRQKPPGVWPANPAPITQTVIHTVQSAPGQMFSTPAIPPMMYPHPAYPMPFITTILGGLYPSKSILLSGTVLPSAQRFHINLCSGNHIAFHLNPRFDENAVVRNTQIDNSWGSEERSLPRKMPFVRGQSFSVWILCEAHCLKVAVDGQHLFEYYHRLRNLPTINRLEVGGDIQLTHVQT

Galectin-7 [4] = biological target: T2, Galectin-7 (Homo sapiens, UniProt P47929); assay: Binding affinity to human galectin-7 assessed as dissociation constant by competitive fluorescence polarization assay
T2 sequence (P47929 whole entry, the tested form may be a part): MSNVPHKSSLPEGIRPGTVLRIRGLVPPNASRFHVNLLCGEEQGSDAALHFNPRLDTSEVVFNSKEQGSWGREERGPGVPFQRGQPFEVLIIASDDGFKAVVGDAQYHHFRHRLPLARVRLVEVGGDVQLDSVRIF

Galectin-4 [5] = biological target: T3, Galectin-4 (Homo sapiens, UniProt P56470); assay: Binding affinity to human galectin-4 N terminal domain assessed as dissociation constant by competitive fluorescence polarization assay
T3 sequence (P56470 whole entry): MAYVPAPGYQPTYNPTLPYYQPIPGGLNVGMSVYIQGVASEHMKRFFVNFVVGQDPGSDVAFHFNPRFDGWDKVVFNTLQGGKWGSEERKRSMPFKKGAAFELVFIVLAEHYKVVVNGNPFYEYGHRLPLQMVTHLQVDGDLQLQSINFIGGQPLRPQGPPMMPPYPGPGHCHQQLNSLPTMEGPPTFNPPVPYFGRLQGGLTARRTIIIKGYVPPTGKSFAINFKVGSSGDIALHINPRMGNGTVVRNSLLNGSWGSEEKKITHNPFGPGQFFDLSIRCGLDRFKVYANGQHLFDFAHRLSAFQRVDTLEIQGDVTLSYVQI

Galectin-9 [6] = biological target: T1, Galectin-9; assay: Binding affinity to human galectin-9 N terminal domain assessed as dissociation constant by competitive fluorescence polarization assay
Galectin-4 [7] = biological target: T3, Galectin-4; assay: Binding affinity to human galectin-4 C terminal domain assessed as dissociation constant by competitive fluorescence polarization assay
Homo sapiens [8] = species on record: Homo sapiens; assay: Selectivity for human galectin-8N over human galectin-3
Galectin-2 = biological target: T4, Galectin-2 (Homo sapiens, UniProt P05162); assay: Binding affinity to human galectin-2 assessed as dissociation constant by competitive fluorescence polarization assay
T4 sequence (P05162 whole entry): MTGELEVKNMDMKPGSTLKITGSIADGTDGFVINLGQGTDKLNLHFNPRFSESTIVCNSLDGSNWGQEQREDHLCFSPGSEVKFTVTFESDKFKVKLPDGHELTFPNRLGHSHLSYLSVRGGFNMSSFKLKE

[9] = biological target: Galectin-1 (Homo sapiens) (UniProt P09382); assay: Binding affinity to human galectin-1 assessed as dissociation constant measured up to 1500 uM by competitive fluorescence polarization assay; conditions: dose microM <=1500
Galectin-1 (Homo sapiens), sequence (P09382 whole entry, the tested form may be a part): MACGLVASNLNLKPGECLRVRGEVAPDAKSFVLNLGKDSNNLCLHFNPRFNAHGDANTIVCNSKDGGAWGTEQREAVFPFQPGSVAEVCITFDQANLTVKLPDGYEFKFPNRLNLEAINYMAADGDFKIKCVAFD

Homo sapiens [10] = species on record: Homo sapiens; assay: Selectivity for human galectin-8N over human galectin-9 N terminal domain
Homo sapiens [11] = species on record: Homo sapiens; assay: Selectivity for human galectin-8N over human galectin-4 N terminal domain
Homo sapiens [12] = species on record: Homo sapiens; assay: Selectivity for human galectin-8N over human galectin-2
[13] = biological target: T5, Galectin-2 (Homo sapiens) (UniProt P05162); assay: Binding affinity to human galectin-2 assessed as dissociation constant measured up to 1500 uM by competitive fluorescence polarization assay; conditions: dose microM <=1500
T5 sequence (whole entry): T4 sequence (P05162 whole entry)

[14] = biological target: T6, Galectin-8 (Homo sapiens) (UniProt O00214); assay: Binding affinity to human galectin-8 C terminal domain assessed as dissociation constant measured up to 1500 uM by competitive fluorescence polarization assay; conditions: dose microM <=1500
T6 sequence (whole entry): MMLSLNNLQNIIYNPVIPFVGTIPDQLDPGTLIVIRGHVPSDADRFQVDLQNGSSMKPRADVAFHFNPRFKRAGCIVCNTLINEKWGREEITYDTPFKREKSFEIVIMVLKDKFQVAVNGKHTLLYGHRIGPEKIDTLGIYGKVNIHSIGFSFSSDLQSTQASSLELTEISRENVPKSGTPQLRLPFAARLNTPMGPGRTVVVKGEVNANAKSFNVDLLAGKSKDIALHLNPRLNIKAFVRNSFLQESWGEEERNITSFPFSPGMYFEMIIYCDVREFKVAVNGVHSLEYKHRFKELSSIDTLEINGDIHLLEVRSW

Galectin-9 [15] = biological target: T1, Galectin-9; assay: Binding affinity to human galectin-9 C terminal domain assessed as dissociation constant measured up to 1500 uM by competitive fluorescence polarization assay; conditions: dose microM <=1500
Homo sapiens [16] = species on record: Homo sapiens; assay: Selectivity for human galectin-8N over human galectin-9 C terminal domain
Homo sapiens [17] = species on record: Homo sapiens; assay: Selectivity for human galectin-8N over human galectin-4 C terminal domain
K562 = assay: Cytotoxicity against human K562 cells assessed as cell viability at 1 to 100 uM measured after 24 hrs by MTS assay; format: functional, cell-based; conditions: dose 1-100 µM
Outline: (§1)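 MTS viability assay on human PBMCs and on the K562 and MDA-MB-231 cancer lines. The cancer lines were exposed to 1–100 μM compound, and PBMCs to concentrations up to 100 μM. Read-out was the MTS tetrazolium reduction signal.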

[18] = biological target: T6, Galectin-8 (Homo sapiens); assay: Antagonist activity at galactin-8 in human MDA-MB-231 cells assessed as reduction in IL-8 secretion at 100 uM measured after 24 hrs by flow cytometry relative to control; format: cell-based; parameters: scale not given: the % may be the effect or the level left
Outline: (§2)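 MDA-MB-231 cells, which express galectin-8 endogenously, were incubated with the compounds at 10 or 100 μM. Secreted IL-6 and IL-8 were quantified in pg/mL and compared with untreated cells. Values are means ± SEM from three independent experiments, with significance tested against untreated controls. Cell viability at the same concentrations was checked separately by MTS assay.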

MDA-MB-231 = assay: Cytotoxicity against human MDA-MB-231 cells assessed as cell viability at 1 to 100 uM measured after 24 hrs by MTS assay; format: functional, cell-based; conditions: dose 1-100 µM; outline: as §1
[19] = biological target: T6, Galectin-8 (Homo sapiens); assay: Antagonist activity at galactin-8 in human MDA-MB-231 cells assessed as reduction in IL-6 secretion at 100 uM measured after 24 hrs by flow cytometry relative to control; format: cell-based; parameters: scale not given: the % may be the effect or the level left; outline: as §2
[20] = Cytotoxicity against human PBMC cells assessed as cell viability upto 100 uM measured after 24 hrs by MTS assay; format: cell-based; outline: as §1
[21] = biological target: T6, Galectin-8 (Homo sapiens); assay: Antagonist activity at galactin-8 in human MDA-MB-231 cells assessed as reduction in IL-6 secretion at 10 uM measured after 24 hrs by flow cytometry relative to control; format: cell-based; parameters: scale not given: the % may be the effect or the level left; outline: as §2
Galectin-9 [22] = biological target: T1, Galectin-9; assay: Binding affinity to human galectin-9 N terminal domain assessed as dissociation constant measured up to 1500 uM by competitive fluorescence polarization assay; conditions: dose microM <=1500
[23] = biological target: T7, Galectin-4 (Homo sapiens) (UniProt P56470); assay: Binding affinity to human galectin-4 N terminal domain assessed as dissociation constant measured up to 1500 uM by competitive fluorescence polarization assay; conditions: dose microM <=1500
T7 sequence (whole entry): T3 sequence (P56470 whole entry)

Galectin-7 [24] = biological target: T2, Galectin-7; assay: Binding affinity to human galectin-7 assessed as dissociation constant measured up to 1500 uM by competitive fluorescence polarization assay; conditions: dose microM <=1500
Galectin-8 = biological target: T8, Galectin-8 (Homo sapiens, UniProt O00214); assay: Binding affinity to human galectin-8 C terminal domain assessed as dissociation constant by competitive fluorescence polarization assay
T8 sequence (O00214 whole entry): T6 sequence (whole entry)

| Structure (SMILES) | Selectivity ratio (Homo sapiens [1]) | Selectivity ratio (Homo sapiens [2]) | Kd (Galectin-7 [4]) | Selectivity ratio (Homo sapiens [8]) | Kd (Galectin-2) | Selectivity ratio (Homo sapiens [10]) | Selectivity ratio (Homo sapiens [11]) | Selectivity ratio (Homo sapiens [12]) | Activity (Galectin-9 [15]) | Selectivity ratio (Homo sapiens [16]) | Selectivity ratio (Homo sapiens [17]) | Activity (Galectin-9 [22]) | further results |
| --- | --- | --- | --- | --- | --- | --- | --- | --- | --- | --- | --- | --- | --- |
| CCOC(=O)c1ccc2c(c1)nc(CO[C@@H]1C=CO[C@H](CO)[C@@H]1O)n2C | 1.2 | > 2 | Not Active | 0.99 | Not Active | – | – | – | – | – | – | – | Kd (Galectin-9 [3]): Not Active; Kd (Galectin-4 [5]): Not Active; Kd (Galectin-9 [6]): Not Active; Kd (Galectin-4 [7]): Not Active |
| COC(=O)c1ccc2ccc(CO[C@@H]3C=CO[C@H](CO)[C@@H]3O)nc2c1 | > 2 | > 2 | Not Active | > 2 | – | > 2 | > 2 | > 2 | inactive | > 2 | > 2 | – | Activity [9]: inactive; Activity [13]: inactive; Activity [14]: inactive |
| Cn1c(CO[C@@H]2[C@@H](O)[C@@H](Sc3ccc(Cl)c(Cl)c3)O[C@H](CO)[C@@H]2O)nc2ccc(C(=O)O)cc21 | – | – | – | – | – | – | – | – | – | – | – | – | Activity (K562): inactive; Activity [18]: 55%; Activity (MDA-MB-231): inactive; Activity [19]: 65%; Activity [20]: Non-Toxic; Activity [21]: 15% |
| OC[C@H]1OC=C[C@@H](O)[C@H]1O | 1.2 | > 2 | Not Active | > 2 | Not Active | > 2 | 1.8 | – | – | > 2 | > 2 | inactive | – |
| O=C(O)c1ccc2ccc(CO[C@@H]3C=CO[C@H](CO)[C@@H]3O)nc2c1 | > 2 | > 2 | – | > 2 | – | > 2 | > 2 | > 2 | inactive | > 2 | > 2 | – | Activity [23]: inactive; Activity (Galectin-7 [24]): inactive |
| O=C(O)c1ccc2nc(CO[C@@H]3C=CO[C@H](CO)[C@@H]3O)[nH]c2c1 | > 2 | > 2 | – | > 2 | – | > 2 | > 2 | > 2 | – | > 2 | > 2 | inactive | Activity [9]: inactive; Activity (K562): inactive; Kd (Galectin-8): Not Active; Activity (MDA-MB-231): inactive; Activity (Galectin-7 [24]): inactive; Activity [20]: Non-Toxic |
| CO[C@@H]1O[C@H](CO)[C@H](O)[C@H](O)[C@H]1O | – | – | Not Active | – | – | – | – | – | – | – | – | – | – |
| COC(=O)c1ccc2nc(CO[C@@H]3C=CO[C@H](CO)[C@@H]3O)n(C)c2c1 | > 2 | > 2 | Not Active | > 2 | Not Active | > 2 | > 2 | – | – | – | > 2 | inactive | Kd (Galectin-9 [3]): Not Active |
| Cn1c(CO[C@@H]2C=CO[C@H](CO)[C@@H]2O)nc2ccc(C(=O)O)cc21 | – | > 2 | – | – | – | > 2 | > 2 | > 2 | inactive | > 2 | > 2 | – | Activity (K562): inactive; Activity [18]: 55%; Activity (MDA-MB-231): inactive; Activity (Galectin-7 [24]): inactive; Activity [19]: 65%; Activity [20]: Non-Toxic |
| COC(=O)c1ccc2nc(CO[C@@H]3C=CO[C@H](CO)[C@@H]3O)[nH]c2c1 | > 2 | > 2 | Not Active | > 2 | Not Active | > 2 | > 2 | – | inactive | > 2 | > 2 | inactive | Activity [9]: inactive |
| Cn1c(CO[C@@H]2C=CO[C@H](CO)[C@@H]2O)nc2cc(C(=O)O)ccc21 | 1.4 | > 2 | Not Active | 0.95 | Not Active | > 2 | > 2 | – | inactive | > 2 | > 2 | inactive | – |
| OC[C@H]1Oc2cc(Cc3ccc(F)cc3)cc3c2[C@@H](OC3)[C@H]1O | > 2 | – | Not Active | > 2 | Not Active | > 2 | > 2 | – | – | > 2 | > 2 | – | Kd (Galectin-8): Not Active; Kd (Galectin-4 [7]; read-out: Kd): > 3 mM |

Source: ChEMBL document CHEMBL4823328, “Structure-Guided Design of d-Galactal Derivatives with High Affinity and Selectivity for the Galectin-8 N-Terminal Domain” (ACS Med Chem Lett, 2021)
